According to ChEMBL document CHEMBL4118033, “Total Synthesis, Configuration Assignment, and Cytotoxic Activity Evaluation of Protulactone A” (J Nat Prod, 2017):
The source made the active and inactive calls.

Assays:
Format in all cases: functional, cell-based
[1] = test system: SK-OV-3; assay: Antiproliferative activity against human SKOV3 cells at 10 uM incubated for 48 hrs by sulforhodamine B assay
Method in brief: (§1)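 Run by the NCI Developmental Therapeutics Program (Division of Cancer Treatment and Diagnosis) as part of the NCI60 human tumour cell line panel screen. Each compound was tested at a single dose of 10 μM. Results are reported as one-dose mean graphs.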

[2] = test system: SN12C; assay: Antiproliferative activity against human SN12C cells at 10 uM incubated for 48 hrs by sulforhodamine B assay; method in brief: as §1
[3] = test system: CCRF-CEM; assay: Antiproliferative activity against human CCRF-CEM cells at 10 uM incubated for 48 hrs by sulforhodamine B assay; method in brief: as §1
[4] = test system: HCT-15; assay: Antiproliferative activity against human HCT15 cells at 10 uM incubated for 48 hrs by sulforhodamine B assay; method in brief: as §1
[5] = test system: HL-60(TB); assay: Antiproliferative activity against human HL-60(TB) cells at 10 uM incubated for 48 hrs by sulforhodamine B assay
Method in brief: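 Tested within the NCI60 cancer cell line panel screen run by the Developmental Therapeutics Program (Division of Cancer Treatment and Diagnosis, National Cancer Institute). Each stereoisomer was given at a single dose of 10 μM. Results are reported as one-dose mean graphs.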

[6] = test system: T47D; assay: Antiproliferative activity against human T47D cells at 10 uM incubated for 48 hrs by sulforhodamine B assay
Method in brief: (§2)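 Run by the NCI Developmental Therapeutics Program (Division of Cancer Treatment and Diagnosis) as part of the NCI60 human tumour cell line panel. Each compound was tested in vitro at a single dose of 10 μM, and the data are reported as one-dose mean graphs across the panel.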

[7] = test system: MDA-MB-468; assay: Antiproliferative activity against human MDA-MB-468 cells at 10 uM incubated for 48 hrs by sulforhodamine B assay; method in brief: as §1
[8] = test system: OVCAR-4; assay: Antiproliferative activity against human OVCAR4 cells at 10 uM incubated for 48 hrs by sulforhodamine B assay; method in brief: as §1
[9] = test system: SK-MEL-5; assay: Antiproliferative activity against human SK-MEL-5 cells at 10 uM incubated for 48 hrs by sulforhodamine B assay; method in brief: as §1
[10] = test system: NCI-H322M; assay: Antiproliferative activity against human NCI-H322M cells at 10 uM incubated for 48 hrs by sulforhodamine B assay; method in brief: as §1
[11] = test system: Hs-578T; assay: Antiproliferative activity against human Hs 578T cells at 10 uM incubated for 48 hrs by sulforhodamine B assay; method in brief: as §1
[12] = test system: HCT-116; assay: Antiproliferative activity against human HCT116 cells at 10 uM incubated for 48 hrs by sulforhodamine B assay; method in brief: as §1
[13] = test system: UACC-62; assay: Antiproliferative activity against human UACC62 cells at 10 uM incubated for 48 hrs by sulforhodamine B assay; method in brief: as §2
[14] = test system: RPMI-8226; assay: Antiproliferative activity against human RPMI8226 cells at 10 uM incubated for 48 hrs by sulforhodamine B assay; method in brief: as §1
[15] = test system: SW-620; assay: Antiproliferative activity against human SW620 cells at 10 uM incubated for 48 hrs by sulforhodamine B assay; method in brief: as §2
[16] = test system: HOP-62; assay: Antiproliferative activity against human HOP62 cells at 10 uM incubated for 48 hrs by sulforhodamine B assay; method in brief: as §1
[17] = test system: SF-268; assay: Antiproliferative activity against human SF268 cells at 10 uM incubated for 48 hrs by sulforhodamine B assay; method in brief: as §1
[18] = test system: M14; assay: Antiproliferative activity against human M14 cells at 10 uM incubated for 48 hrs by sulforhodamine B assay; method in brief: as §1
[19] = test system: NCI-H226; assay: Antiproliferative activity against human NCI-H226 cells at 10 uM incubated for 48 hrs by sulforhodamine B assay; method in brief: as §1
[20] = test system: SF-295; assay: Antiproliferative activity against human SF295 cells at 10 uM incubated for 48 hrs by sulforhodamine B assay; method in brief: as §1
[21] = test system: SK-MEL-2; assay: Antiproliferative activity against human SK-MEL-2 cells at 10 uM incubated for 48 hrs by sulforhodamine B assay; method in brief: as §1
[22] = test system: ACHN; assay: Antiproliferative activity against human ACHN cells at 10 uM incubated for 48 hrs by sulforhodamine B assay; method in brief: as §1
[23] = test system: MOLT-4; assay: Antiproliferative activity against human MOLT4 cells at 10 uM incubated for 48 hrs by sulforhodamine B assay; method in brief: as §1
[24] = test system: TK-10; assay: Antiproliferative activity against human TK10 cells at 10 uM incubated for 48 hrs by sulforhodamine B assay; method in brief: as §2
[25] = test system: U-251; assay: Antiproliferative activity against human U251 cells at 10 uM incubated for 48 hrs by sulforhodamine B assay; method in brief: as §2
[26] = test system: HCC 2998; assay: Antiproliferative activity against human HCC2998 cells at 10 uM incubated for 48 hrs by sulforhodamine B assay; method in brief: as §1
[27] = test system: NCI-H460; assay: Antiproliferative activity against human NCI-H460 cells at 10 uM incubated for 48 hrs by sulforhodamine B assay; method in brief: as §1
[28] = test system: MDA-MB-435; assay: Antiproliferative activity against human MDA-MB-435 cells at 10 uM incubated for 48 hrs by sulforhodamine B assay; method in brief: as §1
[29] = test system: IGROV-1; assay: Antiproliferative activity against human IGROV1 cells at 10 uM incubated for 48 hrs by sulforhodamine B assay; method in brief: as §1
[30] = test system: KM12; assay: Antiproliferative activity against human KM12 cells at 10 uM incubated for 48 hrs by sulforhodamine B assay; method in brief: as §1
[31] = test system: RXF 393; assay: Antiproliferative activity against human RXF393 cells at 10 uM incubated for 48 hrs by sulforhodamine B assay; method in brief: as §1
[32] = test system: NCI-H522; assay: Antiproliferative activity against human NCI-H522 cells at 10 uM incubated for 48 hrs by sulforhodamine B assay; method in brief: as §1
[33] = test system: HT-29; assay: Antiproliferative activity against human HT-29 cells at 10 uM incubated for 48 hrs by sulforhodamine B assay; method in brief: as §1
[34] = test system: OVCAR-5; assay: Antiproliferative activity against human OVCAR5 cells at 10 uM incubated for 48 hrs by sulforhodamine B assay; method in brief: as §1
[35] = test system: A498; assay: Antiproliferative activity against human A498 cells at 10 uM incubated for 48 hrs by sulforhodamine B assay; method in brief: as §1
[36] = test system: SF-539; assay: Antiproliferative activity against human SF539 cells at 10 uM incubated for 48 hrs by sulforhodamine B assay; method in brief: as §1
[37] = test system: SNB-75; assay: Antiproliferative activity against human SNB75 cells at 10 uM incubated for 48 hrs by sulforhodamine B assay; method in brief: as §2
[38] = test system: NCI-H23; assay: Antiproliferative activity against human NCI-H23 cells at 10 uM incubated for 48 hrs by sulforhodamine B assay; method in brief: as §1
[39] = test system: SK-MEL-28; assay: Antiproliferative activity against human SK-MEL-28 cells at 10 uM incubated for 48 hrs by sulforhodamine B assay; method in brief: as §1
[40] = test system: DU-145; assay: Antiproliferative activity against human DU145 cells at 10 uM incubated for 48 hrs by sulforhodamine B assay; method in brief: as §1
[41] = test system: A549; assay: Antiproliferative activity against human A549/ATCC cells at 10 uM incubated for 48 hrs by sulforhodamine B assay; method in brief: as §1
[42] = test system: HOP-92; assay: Antiproliferative activity against human HOP92 cells at 10 uM incubated for 48 hrs by sulforhodamine B assay; method in brief: as §1
[43] = test system: LOX IMVI; assay: Antiproliferative activity against human LOXIMVI cells at 10 uM incubated for 48 hrs by sulforhodamine B assay; method in brief: as §1
[44] = test system: Malme-3M; assay: Antiproliferative activity against human MALME-3M cells at 10 uM incubated for 48 hrs by sulforhodamine B assay; method in brief: as §1

Measured: Activity

O=C1C[C@H]2O[C@H]([C@@H](O)c3ccccc3)[C@H](O)[C@H]2O1
active: all assays above
